High-throughput results from PubChem.
ROMK mod = modulators of human ROMK potassium channel. Tet-inducible ROMK, thallium flux fluorescence; actives lie on both sides. B-score at 10 µM. actives 2% (n = 130,000);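 active = signal ratio slope over the read window, or its plate-corrected B-score, at least 3 SD from the plate mean, either direction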;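 note: B-score of the F/F0 ratio slope over 7 to 12 s after thallium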
Target sequence (P48048 whole entry, looked up): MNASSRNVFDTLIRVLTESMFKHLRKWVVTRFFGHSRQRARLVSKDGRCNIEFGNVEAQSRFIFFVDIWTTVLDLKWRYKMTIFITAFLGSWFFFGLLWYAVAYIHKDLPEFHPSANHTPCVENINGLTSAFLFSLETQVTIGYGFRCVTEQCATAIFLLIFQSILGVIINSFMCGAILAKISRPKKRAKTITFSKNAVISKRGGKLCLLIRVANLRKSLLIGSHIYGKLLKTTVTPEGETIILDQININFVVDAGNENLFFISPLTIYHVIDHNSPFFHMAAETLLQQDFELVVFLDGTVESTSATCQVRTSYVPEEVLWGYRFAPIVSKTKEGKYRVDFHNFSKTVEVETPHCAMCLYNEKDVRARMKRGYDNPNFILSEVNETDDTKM
DTT redox prof = compounds producing H2O2 with reducing agent – biochemical, NIH compound library profiling, artefact control for MLSCN library redox annotation, primary screen; DTT-dependent redox cycling H2O2, phenol red/HRP absorbance; 100% = 100 µM peroxide control, 0% = buffer; activation, % at 10 µM; actives 0.03% (n = 200,000);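 active = activation of at least 50% relative to the plate's high and low controls in the primary single-dose screen; inactive = activation below 50%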;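 note: compound incubated with DTT at 0.8 mM final as the reducing agent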
KCC2 mod = KCC2 (human) Cl- transport modulation; KCC2 cells, thallium flux FluoZin-2 fluorescence; AID 1456; actives 2.2% (n = 190,000); Q9H2X9; B-score of Tl+ flux slope (higher = more flux/activation; lower = inhibition) at 10 µM;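 active = thallium flux slope and its plate-corrected score both differing from the plate sample mean at a set confidence after two filtering rounds, in either direction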;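 note: slope of fluorescence scaled to starting intensity during 10 to 20 s after thallium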
MT stabilizer = stabilizes microtubules in HeLa cells; actives 0.83% (n = 200,000); HeLa tubulin immunostaining HCS, 24 h; share of cells brighter than vehicle mean+2SD; % tubulin-high responders, % at 10 µM; AID 2205;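 active = plate Z-score above 3 for both tubulin-high and condensed-nucleus cell shares, with cell loss under 80%, at 10 µM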;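 note: anti alpha tubulin signal scored within the nucleus-defined area of each cell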
b-catenin transl = alters nuclear translocation of beta-catenin in HeLa cells; immunofluorescence imaging; AID 1665; actives 0.3% (n = 190,000); nuclear translocation activity, % at 5 µM;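 active = nuclear translocation activity above 50% at 5 µM, with a well cell count of 50 or more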;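 note: per-cell ratio of nuclear to cytoplasmic median beta-catenin stain intensity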
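System: Human HeLa cells, endogenous beta-catenin | Compound dosing: 5 µM primary, 0.02–20 µM confirmation | Timing: 24 h compound exposure at 37°C, 5% CO2 | Measured by: Fluorescence imaging of beta-catenin antibody stain plus DAPI | Read-out basis: % activation of per-cell nuclear versus cytoplasmic median beta-catenin signal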
Hits are given with their value; n = inactive; x = no result shown. Most compounds without a hit are left out; they make up all but 3.7% or so of the library.

SMILES	ROMK mod	DTT redox prof	KCC2 mod	MT stabilizer	b-catenin transl
Cc1ccc(S(=O)(=O)NNC(=S)NC(=O)c2ccc([N+](=O)[O-])cc2)cc1	n	n	n	n	n
Cc1onc(-c2c(Cl)cccc2Cl)c1CO/N=C(\C#N)c1c(Cl)cccc1Cl	x	x	n	x	n
COc1ccc(N(C(=O)Cc2cccs2)C(C(=O)NC2CCCCC2)c2cccn2C)cc1OC (configuration not stated)	-3.9	n	n	n	n
O=C1CC(c2ccccc2F)c2cc3c(cc2N1)CCC3 (configuration not stated)	x	n	n	44	131
Cc1ccccc1-c1nc(CN(Cc2c(C)nn(C)c2C)C2CC2)c(C)o1	x	n	n	n	n
CCOC(=O)c1cc(CC)sc1NC(=O)c1cc([N+](=O)[O-])ccc1N1CCOCC1	n	n	x	n	59
COc1cc(S(=O)(=O)n2nnc3ccccc32)c(OC)cc1Cl	-2.31	n	n	n	n
Cc1cc(C)c2[nH]c(=O)c(CN(CC3CCCO3)C(=S)Nc3ccccc3)cc2c1 (configuration not stated)	n	n	n	n	n
c1ccc2c(c1)OCC(c1nnc3sc(-c4ccc5c(c4)OCO5)nn13)O2 (configuration not stated)	x	n	x	n	n
Cc1nc2ncccn2c1-c1csc(NCc2ccco2)n1	x	n	n	n	n
O=C(OCn1ncc(Br)c(Br)c1=O)c1ccccc1Cl	n	n	x	n	n
CN1/C(=C/C=C(/C#N)C(N)=O)C(C)(C)c2ccccc21	x	n	x	19.9	x
CCCCCCC(=O)N/N=C/c1ccc(Br)cc1	x	n	n	n	n
Cc1ccc(S(=O)(=O)N(CC(=O)N=Nc2c(O)[nH]c3ccccc23)c2cccc(C)c2)cc1	n	n	n	19.5	63.6
O=C(N/N=C/C(Br)=C\c1ccccc1)c1n[nH]c2c1CCC2	n	n	n	15	x
Cc1nc2ccccc2n1/N=C/c1ccc([N+](=O)[O-])s1	n	n	n	10	n
O=S(=O)(Nc1ccc2c(c1)nc1n2CCN(Cc2ccccc2)C1)c1ccc(Cl)cc1	x	n	n	30.1	n
CCOc1ccc(-c2noc(CCCC(N)=O)n2)cc1OC	n	n	n	n	x
COc1cc(/C=N/O)ccc1OCc1ccc(Cl)cc1	n	n	n	n	n
Cc1[nH]n(C)c(=O)c1C(=O)c1c(-c2ccccc2Cl)noc1C	x	x	n	x	n
COc1ccc(OC)c(C2=NOC(C(=O)NCc3cccs3)C2)c1 (configuration not stated)	n	n	n	23	n
N#CC1=C(N)N(c2ccccc2)C(c2ccco2)C1(C#N)C#N (configuration not stated)	x	n	n	n	x
COc1ccccc1/C=C/C(=O)OCC(=O)Nc1cc(C(F)(F)F)ccc1N1CCOCC1	x	n	n	19	n
CC1=CC(C)(C)N(S(=O)(=O)c2ccc(F)cc2)c2ccccc21	n	n	n	25	n
Cc1ccccc1Cn1cc(NC(=O)c2nn(C)cc2Cl)cn1	n	n	n	n	n
SMILES	ROMK mod	DTT redox prof	KCC2 mod	MT stabilizer	b-catenin transl
O=C(c1ccccc1F)N1CCN(c2ccc([N+](=O)[O-])cc2-n2cccc2)CC1	n	x	n	x	n
CCOC(=O)c1[nH]c(C)c(C(=O)c2cc(F)ccc2F)c1C	x	n	n	n	55.3
c1ccc(Nc2nc(N3CCCC3)nc(N3CCCC3)n2)cc1	x	n	n	n	x
CCN(CC)c1ccc(NC(=O)CN2CCN(S(=O)(=O)c3cc(Cl)ccc3OC)CC2)cc1	n	n	n	n	n
Cc1cc(C(=O)Nc2ccccc2N2CCCCC2)no1	x	x	n	x	n
Cc1ccc(/C=N/Nc2nc(Cl)c(Cl)cc2Cl)s1	x	n	7.61	n	n
Cc1cc(C(=O)Nc2sc3c(c2C#N)CCCC3)no1	3.6	n	3.7	18	n
CCOc1ccccc1NC(=O)c1cc(C(=O)c2cc(Br)ccc2O)coc1=N	n	n	n	12	x
Cc1ccc(C(=O)CSC2=C(C#N)C(c3ccco3)C3=C(CC(C)(C)CC3=O)N2)cc1 (configuration not stated)	n	n	x	n	x
COc1cc(C2C(C#N)=C(N)Oc3cc(O)ccc32)cc2c1OCO2 (configuration not stated)	n	n	n	16	n
O=c1oc(-c2cccs2)nc2sc3c(c12)CCCC3	n	n	x	n	x
N#Cc1c(N2CCCC2)ccc(Br)c1Cl	x	x	x	x	n
CCN=c1scc(-c2ccccc2)n1/N=C/c1ccccn1	x	n	-3.77	n	n
Nc1nnc(CSCc2ccc(Cl)cc2Cl)s1	n	n	n	n	n
Cc1onc(-c2ccccc2)c1C(=O)Nc1sc2c(c1C(N)=O)CCC2	x	n	x	n	n
COc1cccc(Nc2nnc(SCC(=O)Nc3sccc3C(N)=O)s2)c1	n	n	n	n	n
CC(C)Sc1nnc(CNC(=O)C23CC4CC(CC(C4)C2)C3)n1C1CCCCC1	x	n	n	n	n
COC(=O)c1c(S(C)(=O)=O)nc(-c2ccccc2)[nH]c1=O	n	n	n	n	n
c1cc2c(cc1Nc1nc(-c3ccc4c(c3)OCO4)cs1)OCCO2	n	n	n	n	n
CC(C)C(=O)Nc1nc2cc3c(cc2s1)OCO3	x	n	x	n	n
O=C1c2oc3ccc(Cl)cc3c(=O)c2C(c2ccco2)N1CCN1CCOCC1 (configuration not stated)	x	n	5.62	n	n
CCOc1ccc2c(c1)sc(N)[n+]2Cc1cc(C)cc2cccnc12	x	n	n	14.1	151.5
CCN(CC)CCCNc1nc(-c2ccccc2)nc2ccccc12	n	n	n	n	n
Cc1ccc(/C=N/NC(=O)c2n[nH]c3c2CCCC3)cc1	x	x	n	x	58
O=C(Nc1nnc(-c2cccs2)o1)c1cccc(F)c1	x	n	26.2	n	x
SMILES	ROMK mod	DTT redox prof	KCC2 mod	MT stabilizer	b-catenin transl
CN(C)CCCNc1ncc(C(F)(F)F)cc1Cl	n	n	n	14	n
COc1cc(/C=N/N=C(N)N)ccc1OCc1ccc(Cl)cc1	n	n	n	67	n
CC(C)OC(=O)c1c(NS(=O)(=O)c2ccccc2)sc2c1CCCC2	n	n	23	n	n
COc1cc(/C=C2\S/C(=N/S(=O)(=O)c3ccc(C)cc3)NC2=O)c([N+](=O)[O-])cc1OC	n	n	-6.51	n	n
Cc1sc(NC(=S)NC(=O)c2ccccc2)c(C#N)c1C	n	n	n	n	x
CC1=CC(c2ccc(Cl)cc2)n2nc(NC(=O)CCC(=O)O)nc2N1 (configuration not stated)	x	x	x	x	n
COc1ccc(C2=Nn3c(nnc3-c3ccc(OC)cc3)SC2)cc1	x	n	n	29.3	x
O=c1[nH]nc(SCc2nnc(-c3cccc(Cl)c3)o2)n1C1CCCCC1	n	x	n	x	n
Cc1onc(-c2c(F)cccc2Cl)c1C(=O)Nc1sc2c(c1C(N)=O)CCC2	n	n	n	31	x
CCOc1ccc2c(c1)-c1c(ssc1=S)C(C)(C)N2C(=O)c1ccco1	n	n	n	n	68
CC(C)c1ccc(OCC(O)CN2CCN(c3ccccc3)CC2)cc1 (configuration not stated)	-2.8	n	n	n	n
